Experimental data published in the array DNA melting data of Ke et al. (doi:10.1101/2024.01.08.574731).

How the values were obtained:
[1] = melting temperature; fluorescence melt of hairpins on a sequencing array, two-state fit, raised by 9.35 °C to match UV melts; conditions: sodium 0.088 M
In short: (§1)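 Melting temperature and folding enthalpy were obtained by bootstrapped two-state fitting. Fits used Cy3 fluorescence of library hairpins with annealed Cy3 and quencher oligos on a sequenced MiSeq flow cell, imaged in 50 mM Na-HEPES pH 8.0, 25 mM NaCl in 2.5 °C steps up to 60 °C and normalised to pre-quench Cy3 and control constructs. Four replicates were combined by inverse-variance weighting, and fitted temperatures were raised by 9.35 °C to match UV melts.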

[2] = folding enthalpy; higher = less favourable; fluorescence melt of hairpins on a sequencing array, two-state fit; conditions: sodium 0.088 M
In short: as §1

Sequence	Tm [1] [°C]	folding enthalpy [2] [kcal/mol]
GAGTGTGCGAAAGCACTC (((..(((....))))))	37.8	-9.39
GAATATGGAAACATATCC (.(((((....))))).)	24.6	-13.6
GATCGCGTGGCGATC ((((((...))))))	69	-32.6
GGTCTCCGAAAGGACACC (((.(((....))).)))	42.1	-24.5
CGATACCGGAAACGGTCG (((..(((....))))))	35.1	-12.3
GTCGTTGGAAACGATGAC (((.(.(....).).)))	49	-13.5
GATCGACTTATCGATC ((((((....))))))	51	-44.6
GCAAAGCGAAAGCCTGGC ((.(.((....)).).))	35	-8.7
GCTTGGCGAAAGCCGCGC ((..(((....)))..))	57.6	-15.6
CGTACGGAAACGTAAACG ((((((....)))..)))	37.2	-17.3
GCGACGCGAAAGCTTGGC ((.(.((....)).).))	37.2	-10.3
GTCAGCGAAAGCTCAGAC ((((((....)))..)))	34.5	-15.8
GGTCATGGAAACGTGACC (((((.(....).)))))	53.6	-52.9
GCGTGCGAAAGCATCCGC ((((((....)))..)))	47.6	-17.3
CGAGAACGGAAACGTTCG (((..(((....))))))	52.9	-25.3
GCGTTCGGAAACGAGTGC ((..(((....)))..))	41.8	-25.7
GCGTAGACACGC ((((....))))	50.7	-19.8
TGCTTGAAAAAGCA (((((....)))))	47.9	-8.9
GATCGTCTGGACGATC ((((((....))))))	57.5	-42.6
GGGCTGGGAAACCAACCC (((.(((....))).)))	49	-30
GAGTCAGGAAACTGACCC (.(((((....))))).)	40.5	-13.4
GGAAACGAAAGTTTCTCC ((((((....)))..)))	45.9	-13.8
GCGGTCCCCCGC ((((....))))	57.7	-21.9

Sequence	Tm [1] [°C]	folding enthalpy [2] [kcal/mol]
GCCCGGGGAAACCTGGGC ((((.((....)).))))	62.3	-52.3
GACAGGACGAAAGTCGTC (((..(((....))))))	42.6	-16.7
GGCCTAGGAAACTGGGCC ((((.((....)).))))	57.9	-47.7
GGACCTGGAAACAAGTCC ((((.((....)).))))	38.7	-23.5
GCAGACGAAAGTCTATGC ((((((....)))..)))	45.8	-14.9
GACCACGGAAACGTGATC ((.((((....)))).))	43.3	-19.9
GGCTACGAAAGTAGTGCC ((((((....)))..)))	46.7	-16.6
GAGTACGGAAACGTGCTC (((.(((....))).)))	53.8	-48.9
GCTGTCGGAAACGGTAGC (((..((....))..)))	41.8	-28.9
GCCTCCGAAAGGATGGC ((((((....))).)))	57	-36.6
GTGATCGGAAACGATCAC (((((((....)))))))	68.6	-42.3
GCGCCCGAAAGGGGACGC ((((((....)))..)))	62.2	-19.6
GGCCAGGGAAACCTGGTC (.(((((....))))).)	57.6	-33.5
GTTCAAGGAAACTTGAGC (.(((((....))))).)	40.1	-22.5
GATCACGTGGGTGATC ((((((....))))))	57.1	-39.5
GCACCCGAAAGGGGGTGC ((((((....)))..)))	66.8	-21
GCGTTGCGAAAGCATAGC ((..(((....)))..))	58.4	-26.5
GAAAAGGGAAACCTTTCC (.(((((....))))).)	27.7	-13.9
GGTCAGCGAAAGCTACC (((.(((....))))))	47.5	-16.7
GGCTCTCGAAAGAGGGCC (((.(((....))).)))	64.7	-39.3
GATGACGAAAGTCCGATC ((((((....)))..)))	26.8	-12.8
GTTGACCGAAAGGTTAAC (((.(((....))).)))	53.1	-33.7
GCTTCCGAAAGGACGAGC ((((((....)))..)))	37.6	-18.8

Sequence	Tm [1] [°C]	folding enthalpy [2] [kcal/mol]
GGCGAGAAATCGCC (((((....)))))	65.5	-26.4
GTGTTGGGAAACCAATGC (..((((....))))..)	38	-25.2
GGGATAGGAAACTACCCC (((.(((....))).)))	38.7	-23
GATCGAGGGTCGATC ((((((...))))))	51	-32.3
GTTGCTGGAAACAGCAAC (((((((....)))))))	65.8	-62.8
GCTAGCGAAAGCTGAAGC ((((((....)))..)))	43.1	-15
TATGTGAAAACATA (((((....)))))	35.3	-12.4
GCTTCGACGAAAGTCAGC (((..(((....))))))	33.5	-13.1
GATCTCCGGAGAGATC ((((((....))))))	52.7	-39.4
GTACAGGGAAACCCGTAC ((((.((....)).))))	43.4	-24.8
GATCGCTTACGCGATC ((((((....))))))	68.6	-31.8
GGGAGTGGAAACATTCCC ((((.((....)).))))	48.2	-33.5
GGTTGGGGAAACCTGACC (((..((....))..)))	44.1	-22.5
TCCCGGAAACGGGA (((((....)))))	60.7	-19.7
GAGCTTCCGAAAGGACTC (((..(((....))))))	29.2	-27.4
GATCCTTGCAAGGATC ((((((....))))))	55.4	-41
GATCAGGCATCTGATC ((((((....))))))	55.6	-45.1
GCTATGCGAAAGCGTGGC ((.(.((....)).).))	53.5	-26.1
GGTGAAGGAAACTTCATC (.(((((....))))).)	42.1	-25.3
GGTGATGGAAACATTACC (((.(((....))).)))	45.2	-30.2
GATCATGTCCATGATC ((((((....))))))	54.8	-42.5
GCGCCGCGAAAGCACCGC (((..((....))..)))	46.2	-16.7
CGAGGCGGAAACGCTTCG (((.(((....))).)))	55.3	-35.3
